Screening results as filed in PubChem.
PfGluPho inh – PfG6PD (Plasmodium falciparum) enzyme inhibition; PfGluPho enzyme, NADPH resazurin-diaphorase fluorescence; inhibition, % at 20 µM; 350,000 tested, 0.78% active;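 active = inhibition reaching at least a set limit at 20 µM in the primary screen, cut at about 59% in these data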;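 also: 0% = DMSO wells with substrate and 100% = DMSO wells lacking glucose-6-phosphate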
HKDC1 inh – inhibitors of human hexokinase HKDC1 | 340,000 tested, 0.16% active | inhibition, % at 20 µM | recombinant HKDC1, G6PDH/diaphorase resazurin coupled fluorescence | AID 493160;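 active = inhibition above about 35% when tested at 20 µM, limit read from the data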;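 also: plate controls were DMSO wells with enzyme for no effect and DMSO wells lacking enzyme for full effect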
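Assay system: in-house recombinant HK5 (HKDC1) enzyme. Input: HKDC1 at 5 µg/mL. Medium: Tris pH 8.0 buffer with MgCl2, Tween-20, BSA, BME. Dosing: single 20 µM dose. Schedule: 90 min reaction incubation at room temperature, dark. Signal: resazurin-to-resorufin fluorescence via G6PDH and diaphorase coupling, 525/613 nm. Controls: DMSO-enzyme wells negative, buffer-substituted wells positive.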
Neddyl block – blocks human cullin neddylation; 360,000 tested, 0.58% active; TR-FRET cullin neddylation, biochemical; P61081+Q13564; inhibition, % at 25 µM; in the data active = inhibition above about 36%
Target sequence (P61081 whole entry, looked up): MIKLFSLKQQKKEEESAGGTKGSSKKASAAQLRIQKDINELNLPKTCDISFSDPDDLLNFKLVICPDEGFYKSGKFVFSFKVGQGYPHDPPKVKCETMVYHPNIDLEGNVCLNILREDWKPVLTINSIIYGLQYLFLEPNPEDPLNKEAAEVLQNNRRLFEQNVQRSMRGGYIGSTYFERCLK
Target sequence (Q13564 whole entry, looked up): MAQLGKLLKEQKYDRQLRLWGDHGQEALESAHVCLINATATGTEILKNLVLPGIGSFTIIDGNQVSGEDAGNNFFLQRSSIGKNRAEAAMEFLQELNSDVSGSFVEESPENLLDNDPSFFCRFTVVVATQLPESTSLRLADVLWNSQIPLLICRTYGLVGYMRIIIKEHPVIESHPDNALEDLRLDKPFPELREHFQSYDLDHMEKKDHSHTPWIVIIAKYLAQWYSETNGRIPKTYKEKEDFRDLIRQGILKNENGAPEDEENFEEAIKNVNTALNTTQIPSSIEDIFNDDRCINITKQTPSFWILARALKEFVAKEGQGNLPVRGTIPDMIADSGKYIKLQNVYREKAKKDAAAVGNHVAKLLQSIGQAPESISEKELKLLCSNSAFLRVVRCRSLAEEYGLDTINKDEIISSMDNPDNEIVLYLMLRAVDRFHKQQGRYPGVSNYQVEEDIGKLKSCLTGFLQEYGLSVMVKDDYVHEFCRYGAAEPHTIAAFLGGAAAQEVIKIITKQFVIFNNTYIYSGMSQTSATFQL
PfM18AAP inh-1 – PfM18AAP enzyme inhibition | recombinant PfM18AAP, H-Glu-NHMec fluorogenic cleavage | 290,000 tested, 1.2% active | inhibition, % at 7.35 µM | AID 1822;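 active = inhibition above the campaign mean inhibition over all tested compounds plus 3 SD, cut at about 28% in these data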;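 also: 0% = plate median of test compound wells and 100% = 2 mM ZnCl2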
PfM18AAP inh-2 – confirmation of Plasmodium falciparum M18 aspartyl aminopeptidase inhibitors; shares compounds with PfM18AAP inh-1; recombinant PfM18AAP, H-Glu-NHMec fluorogenic cleavage; inhibition, % at 7.35 µM; 2,400 tested, 28% active;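 active = mean inhibition over replicate wells above the hit cutoff set for the earlier primary screen, cut at about 29% in these data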;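 also: 0% = median of test compound wells and 100% = 2 mM ZnCl2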
CTSL1 counter – Cathepsin L (human) inhibition, confirmation. shares compounds with PfM18AAP inh-1. 2,400 tested, under 10 active. purified cathepsin L1, Z-Leu-Arg-MCA fluorescence. inhibition, % at 5.96 µM;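 active = average inhibition across replicates above the hit cutoff set in the earlier primary screen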;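 also: 0% = median of test compound wells and 100% = Z-Phe-Ala-diazomethylketone 1 µM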
An asterisk follows results filed as active; x = no result given; ! = not active in a repeat. Rows were chosen to be rich in hits. Some 2.2% of all compounds tested hit in one or more screens of this group.

SMILES	PfGluPho inh	HKDC1 inh	Neddyl block	PfM18AAP inh-1	PfM18AAP inh-2	CTSL1 counter
Nc1ccc(C(=O)O)c(O)c1	28	7	9	33*!	-23	-1
Cc1ccc2nc(C)/c(=N\O)c(C)nc2c1	-1	-3	3	0	x	x
O=C(Oc1ccc(Br)cc1C(=S)N1CCOCC1)c1ccc(F)cc1	53	-2	0	32*	-18	10
O=C(Nc1ccc(Cl)cc1Cl)Nn1cnnc1	4	7	5	83*	77*	-2
CCOC(=O)c1c(N)sc(C(=O)Nc2ccccc2F)c1C	12	-9	-77	37*	-34	-1
Cc1onc(C(=O)NN)c1C(=O)Nc1ncc(C(F)(F)F)cc1Cl	6	-10	1	55*	-36	-5
Cc1ccc(NC(=O)Nn2cnnc2)cc1	-7	-8	-4	45*	37*	1
COc1cc(OC)c(OC)cc1/C=N/n1c(COc2ccccc2)n[nH]c1=S	39	-3	-5	33*	-1	1
NS(=O)(=O)c1ccc(CCNC(=O)c2cccc3ccccc23)cc1	-17	4	-12	-3	x	x
CC(C)c1ccc(S(=O)(=O)N2CCN(CC(=O)c3ccc(O)c(O)c3)CC2)cc1	x	x	3	67*	36*	7
O=C(CCCn1c(SCC(=O)c2ccc(O)c(O)c2)nc2ccccc2c1=O)NCC1CCCO1 (stereo unspecified)	-20	0	-6	53*	38*	3
O=C(Cc1cnn(-c2ccccc2)c1)c1ccc(O)c(O)c1O	22	1	-9	38*	11	-10
CCC1CCCCN1S(=O)(=O)c1ccc(C(=O)N(CCCN(C)C)c2nc3cc4c(cc3s2)OCO4)cc1 (stereo unspecified)	15	-2	-1	-10	x	x
CC1(C)CC(=O)c2c(oc3cc(O)c(O)cc23)C1	8	-1	-3	83*	73*	-7
O=c1[nH]cnc2[nH]ncc12	-8	-9	-11	49*	9	-6
Cc1c(Cl)cccc1NC(=O)c1ncn[nH]1	12	-5	7	37*	36*	0
COc1ccc(C2=Cc3ccc(OC(C)=O)cc3OC2)cc1	8	-5	24	x	x	x
O=C(Oc1ccccc1O)c1cccc2ccccc12	x	x	-8	61*	5	0
C(=N\Nc1ncnc2sc3c(c12)CCC3)/c1ccncc1	32	-5	-24	48*	-27	7
S=c1[nH]nc(-c2ccccc2)n1/N=C/C=C/c1ccco1	31	-6	-6	20	x	x
CCCn1c(SCCc2ccccc2)nc2c1c(=O)[nH]c(=O)n2C	3	0	0	-3	x	x
Cc1ccc(C(=O)Nn2c(O)c(C=C3N=c4ccccc4=N3)sc2=S)cc1	8	-8	0	55*	-31	1
Oc1ccc(/C=N/N(c2ccccc2)c2ccccc2)cc1O	39	2	39	67*	42*	-8
CC1CCC(NC(=O)CCS(=O)(=O)c2ccc3c(c2)oc(=O)n3C)CC1 (stereo unspecified)	8	-3	1	-10	x	x
Cc1cc(-n2c(C)cc(C(=O)COc3ccccc3[N+](=O)[O-])c2C)no1	10	1	-8	9	x	x
SMILES	PfGluPho inh	HKDC1 inh	Neddyl block	PfM18AAP inh-1	PfM18AAP inh-2	CTSL1 counter
O=C(CN1C(=O)c2cccc([N+](=O)[O-])c2C1=O)OCC(=O)N1CCCCC1	-12	-4	-11	x	x	x
CCc1cccc(NC(=O)CSc2nc3c(c(=O)[nH]2)CCCC3)c1	x	x	x	2	x	x
O=C(/C=C/c1cccc(F)c1)OCC(=O)c1ccc[nH]1	15	0	-5	x	x	x
CCOc1cc(C2C(C(=O)c3ccco3)=C(O)C(=O)N2CCc2ccccc2)ccc1O (stereo unspecified)	-4	6	-11	33*	-5	6
COC(=O)c1nc(NNC(=O)c2ccccc2)sc1-c1ccccc1	29	-8	-4	46*	10	-2
O=[N+]([O-])c1cc(Br)c(O)c(/C=N/Nc2nnnn2-c2cccc3ccccc23)c1	-15	-21	-78	38*	-5	-7
COc1ccc(/C=N\NC(=O)c2cc(O)c(O)c(O)c2)cc1CN1CCN(c2ccc(F)cc2)CC1	39	4	-17	38*	-13	-1
CCn1c2ccccc2c2cc(NC(C)=O)ccc21	13	4	11	0	x	x
